Consider 12 compounds from ChEMBL document CHEMBL1152540, “Antioxidant efficacy of iridoid and phenylethanoid glycosides from the medicinal plant Teucrium chamaedris in cell-free systems” (Bioorg Med Chem, 2009).

Assay [1] has as its system Radical scavenging activity. Description: Antioxidant activity assessed as DPPH radical scavenging activity after 30 mins by spectrophotometry. Type of assay: functional. (In general: Loss of DPPH colour is used to gauge radical scavenging.)
Assay [2] is described as follows: Antioxidant activity assessed as trolox equivalent of lipid peroxidation inhibition after 60 mins by TBARS assay. Type of assay: functional.
Assay [3] in a line: Antioxidant activity assessed as inhibition of H2O2-induced bovine serum albumin oxidation after 10 mins by spectrophotometry. Type of assay: functional. Conditions: in the assay text read “after 1 hr” for “after 10 mins”. An outline of the steps: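 BSA (10 mg/mL) was incubated 1 h at 37 °C in 20 mM phosphate, pH 7.4, with FeCl3 400 µM, H2O2 3 mM, ascorbate 400 µM and metabolite at 5, 10 or 20 µM. Carbonyls were derivatized with DNPH (20 mM in 2 N HCl) and TCA 20%, then centrifuged. The pellet was washed with EtOH/EtOAc, dissolved in 6 M guanidine-HCl, pH 6.5, and read at 370 nm. Runs were in triplicate, as % versus blank.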

A short description of assay [4]: Antioxidant activity assessed as trolox equivalent of inhibition of Fe3+ ion-induced 2-deoxyribose oxidation after 24 hrs by TBA method. Type of assay: functional.
Assay [5] in a line: Antioxidant activity assessed as trolox equivalent of inhibition of H2O2-induced bovine serum albumin oxidation after 1 hr by spectrophotometry.
Assay [6] relates to Radical scavenging activity. Description: Antioxidant activity assessed as trolox equivalent of DPPH radical scavenging activity after 30 mins by spectrophotometry. Type of assay: functional.
A short description of assay [7]: Antioxidant activity assessed as inhibition of lipid peroxidation after 60 mins by TBARS assay. Type of assay: functional. An outline of the steps:
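Olive oil (10.0 µg) was emulsified with Tween-40 in 0.2 M Tris-HCl, pH 7.4. The emulsion was UV-irradiated at 254 nm for 60 min, then stirred 24 h at room temperature. Thiobarbituric acid-reactive species were developed in a boiling water bath for 90 min and centrifuged, and the supernatant was read at 532 nm. Inhibition was given as % versus a blank without compound.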

A short description of assay [8]: Antioxidant activity assessed as inhibition of Fe3+ ion-induced 2-deoxyribose oxidation after 24 hrs by TBA method. Type of assay: functional. An outline of the steps: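 EDTA, FeCl3 and H2O2 (1.0 mM each) were preincubated for 1 h at 37 °C. 2-Deoxyribose (28 mM) and ascorbic acid (1.0 mM) were then added. Compounds at 5, 10 or 20 µM (150 µL per 1350 µL mixture) were incubated 24 h at 37 °C. Degradation was measured with TBA 0.5%/TCA 2.5% at 90 °C for 3 h, read at 532 nm, in triplicate.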

Assay [9] in a line: Antioxidant activity assessed as inhibition of H2O2-induced bovine serum albumin oxidation after 1 hr by spectrophotometry.
A short description of assay [10]: Antioxidant activity assessed as hydroxyl radical scavenging activity at 20 uM. Type of assay: functional.

Broadly, the IC50 is the point on the concentration scale where inhibition reaches its midpoint.

Take `COc1ccc(/C=C/C(=O)OC[C@H]2O[C@@H](O[C@H]3OC=C[C@H]4[C@@H]3[C@](C)(O)C[C@@H]4O)[C@H](O)[C@@H](O)[C@@H]2O)cc1OC`: the half-inhibitory concentration (IC50) in assay [1] is > 300 µM.

Consider `C[C@@H]1O[C@@H](O[C@@H]2[C@@H](O)[C@H](OCCc3ccc(O)c(O)c3)O[C@H](CO)[C@H]2OC(=O)/C=C/c2ccc(O)c(O)c2)[C@H](O)[C@H](O)[C@H]1O` [ACETOSIDE], for which the Activity in assay [2] was 3.3; in [4], 0.5; in assay [5] it was 1.2; in [6] it was 1.3; in assay [1], “Dose-dependent effect”. In addition, the 50% inhibitory concentration (IC50) in assay [3] was determined as 57.2 µM; in assay [7], 9.7 µM; in assay [1] it was 15.3 µM; in assay [8] it was 26.4 µM.

`COc1ccc(/C=C/C(=O)OC[C@H]2O[C@@H](O[C@H]3OC=C[C@@]4(O)[C@@H]3[C@](C)(O)C[C@@H]4O)[C@H](O)[C@@H](O)[C@@H]2O)cc1`: the Activity in [2] is 0.5; in assay [4], 1.4; in [5], 6.6; in [1], “Dose-dependent effect”. The IC50 was 67.3 µM in assay [7], 10.4 µM in [9], > 300 µM in assay [1] and 13.2 µM in [8].

For `CC(=O)O[C@]1(C)C[C@H](O)[C@@]2(O)C=CO[C@H](O[C@@H]3O[C@H](CO)[C@@H](O)[C@H](O)[C@H]3O)[C@H]21`, the Activity was 0.7 in [2], 0.3 in [4], 2.9 in [5] and “Dose-dependent effect” in assay [1]. The IC50 was 23.5 µM in [3], 45.5 µM in [7], > 300 µM in [1] and 51 µM in assay [8].

For the compound `C[C@@H]1O[C@@H](O[C@@H]2[C@@H](O)[C@H](OCCc3ccc(O)c(O)c3)O[C@H](CO)[C@H]2OC(=O)/C=C/c2ccc(O)c(O)c2)[C@H](O[C@@H]2OC[C@H](O)[C@@H](O)[C@H]2O)[C@H](O)[C@H]1O`, the Activity in assay [2] is 2; in assay [4], 0.5; in assay [10], 54.7%; in assay [5] it was 1.5; in assay [6] it was 1.4; in [1], “Dose-dependent effect”. Besides, the IC50 in [3] was determined as 44.8 µM; in assay [7], 16.3 µM; in assay [1] it was 16.5 µM; in [8], 34.6 µM.

`Cc1c(C)c2c(c(C)c1O)CCC(C)(C(=O)O)O2` (stereo unspecified) [TROLOX]: the IC50 in assay [3] came to 69.2 µM; in assay [7], 31.8 µM; in assay [1], 21 µM; in [8], 18 µM.

`COc1ccc(/C=C/C(=O)OC[C@H]2O[C@@H](O[C@H]3OC=C[C@@]4(O)[C@@H]3[C@](C)(O)C[C@@H]4O)[C@H](O[C@@H]3O[C@H](CO)[C@@H](O)[C@H](O)[C@H]3O)[C@@H](O)[C@@H]2O)cc1`: the Activity in assay [2] was 0.8; in assay [4], 1.4; in [5], 5.4; in assay [1], “Dose-dependent effect”. In addition, the IC50 was 12.8 µM in assay [3], 39 µM in assay [7], > 300 µM in assay [1] and 12.9 µM in [8].

`COc1ccc(/C=C/C(=O)OC[C@H]2O[C@@H](O[C@H]3OC=C[C@@]4(O)[C@@H]3[C@](C)(O)C[C@@H]4O)[C@H](O)[C@@H](O)[C@@H]2O)cc1OC`: the Activity in [2] is 1; in [4] it was 0.7; in assay [5] it was 6.5; in [1], “Dose-dependent effect”. Moreover, the IC50 in assay [7] is 33.1 µM; in [9], 10.7 µM; in [1], > 300 µM; in assay [8], 26.5 µM.

Turning to `COc1cc(/C=C/C(=O)O[C@H]2[C@H](O[C@@H]3O[C@@H](C)[C@H](O)[C@@H](O)[C@H]3O[C@@H]3OC[C@H](O)[C@@H](O)[C@H]3O)[C@@H](O)[C@H](OCCc3ccc(O)c(O)c3)O[C@@H]2CO)ccc1O`, the Activity in [2] is 1.5; in assay [4] it was 0.6; in [5] it was 2.1; in assay [6] it was 1.5; in [1], “Dose-dependent effect”. Also, the IC50 in assay [3] amounted to 32.8 µM; in assay [7] it was 20.9 µM; in [1] it was 14 µM; in assay [8], 32 µM.

Consider `COc1cc(/C=C/C(=O)OC[C@H]2O[C@@H](OCCc3ccc(O)c(O)c3)[C@H](O)[C@@H](O[C@@H]3O[C@@H](C)[C@H](O)[C@@H](O)[C@H]3O[C@@H]3OC[C@H](O)[C@@H](O)[C@H]3O)[C@@H]2O)ccc1O`, for which the Activity in assay [2] is 0.7; in assay [4] it was 0.5; in assay [5] it was 3.8; in assay [6] it was 1.9; in assay [1], “Dose-dependent effect”. Also, the IC50 in [3] worked out at 18.1 µM; in assay [7], 46.7 µM; in assay [1] it was 11 µM; in [8] it was 37.3 µM.

Regarding `CC(=O)O[C@]1(C)C[C@H](O)[C@H]2C=CO[C@H](O[C@@H]3O[C@H](CO)[C@@H](O)[C@H](O)[C@H]3O)[C@H]21`, the Activity in assay [2] is 0.7; in assay [4], 0.3; in assay [5], 1.8; in assay [1], “Dose-dependent effect”. Further, the IC50 in assay [3] was 38.9 µM; in [7] it was 44.2 µM; in assay [1], > 300 µM; in assay [8], 52.2 µM.

With `C[C@@H]1O[C@@H](O[C@@H]2[C@@H](O)[C@H](OCCc3ccc(O)c(O)c3)O[C@H](COC(=O)/C=C/c3ccc(O)c(O)c3)[C@H]2O)[C@H](O[C@@H]2OC[C@H](O)[C@@H](O)[C@H]2O)[C@H](O)[C@H]1O`, the Activity in assay [2] was 1.2; in [4], 0.7; in [5] it was 1.8; in assay [6], 0.5; in [1], “Dose-dependent effect”. Also, the IC50 in assay [3] was 38 µM; in assay [7], 26.3 µM; in [1], 38.3 µM; in assay [8], 33.5 µM.
